CHO parental Ca – signal in parental CHO cells, OX1R antagonist counter-screen; AID 463079; parental CHO-K1, ATP-induced calcium, Fluo-8 fluorescence; 330,000 compounds, 0.63% hits; inhibition, % at 5.6 µM;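 active means inhibition above that plate's mean sample inhibition plus 3 SD, cut at about 26% in these data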;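 further: 0% = ATP-challenged DMSO wells and 100% = DMSO wells without ATP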
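Material: parental CHO cells / Compound: single nominal dose of 5.6 µM per compound / Signal: Fluo-8 fluorescence / Replicates: singlicate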
GPR7 antagonist – antagonists of human GPR7 (neuropeptides B/W receptor 1); GPR7-expressing cells, fluorescence antagonist assay; inhibition, % at 4.4 µM; 290,000 compounds, 1.1% hits; in the data active means inhibition above about 16%, passing the limit was not always enough;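 further: cells stimulated with the agonist NPW; 0% = agonist with vehicle and 100% = vehicle without agonist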
Target sequence (P48145 whole entry, looked up): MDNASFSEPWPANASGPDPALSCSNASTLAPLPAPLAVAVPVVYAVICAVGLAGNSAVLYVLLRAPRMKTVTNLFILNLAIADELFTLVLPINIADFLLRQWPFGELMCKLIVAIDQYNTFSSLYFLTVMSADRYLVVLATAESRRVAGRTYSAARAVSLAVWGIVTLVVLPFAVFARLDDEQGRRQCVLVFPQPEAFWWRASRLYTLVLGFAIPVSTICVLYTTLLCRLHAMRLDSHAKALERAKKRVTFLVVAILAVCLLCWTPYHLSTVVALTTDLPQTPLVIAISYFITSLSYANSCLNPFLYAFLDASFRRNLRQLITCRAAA
OX1R antag-1 – human HCRTR1 antagonism; O43613; CHO/OX1R cells, Fluo-8 calcium fluorescence, orexin A; inhibition, % at 5 µM; 330,000 compounds, 0.43% hits; AID 434989;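 active means inhibition above its plate's threshold, mean inhibition of all tested compounds on the plate plus 3 SD, cut at about 37% in these data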;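 further: 0% = orexin A challenge wells and 100% = SB-334867-A antagonist wells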
TAAR1 antagonist – human TAAR1 antagonism. CHO RD-HGA16 TAAR1, Fluo-8 calcium fluorescence, antagonist. inhibition, % at 3 µM. 360,000 compounds, 1.5% hits;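 active means inhibition above a per-plate cutoff, the mean inhibition of test compounds on that plate plus 3 SD, cut at about 49% in these data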;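 further: 0% = DMSO plus EC80 beta-PEA response and 100% = DMSO alone without agonist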
Target sequence (Q96RJ0 whole entry, looked up): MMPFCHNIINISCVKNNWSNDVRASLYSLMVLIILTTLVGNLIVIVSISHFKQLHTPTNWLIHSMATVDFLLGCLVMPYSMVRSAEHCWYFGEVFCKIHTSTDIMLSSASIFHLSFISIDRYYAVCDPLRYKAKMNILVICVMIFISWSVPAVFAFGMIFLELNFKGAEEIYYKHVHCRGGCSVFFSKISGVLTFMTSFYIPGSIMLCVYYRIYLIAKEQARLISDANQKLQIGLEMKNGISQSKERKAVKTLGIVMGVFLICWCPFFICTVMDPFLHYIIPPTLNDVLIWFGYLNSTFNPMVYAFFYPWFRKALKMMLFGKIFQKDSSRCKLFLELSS
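System: RD-HGA16 CHO cells with stable hTAAR1 and Gα16 | Probe or stimulus: EC80 β-phenethylamine stimulus | Dosing: 3 µM, single point | Times: Dye loading 75 min at 37 °C, then 30 min room temperature | Measured by: Fluo-8 calcium-sensitive fluorescence | Read-out basis: % inhibition of agonist calcium response | Replicates: n of 1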
TAAR1 agonist – human TAAR1 agonism. Q96RJ0. CHO RD-HGA16 TAAR1, Fluo-8 calcium fluorescence; vehicle wells 0%, saturating PEA agonist 100%. activation, % at 3 µM. 360,000 compounds, 0.99% hits. AID 624467;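 active means activation above the mean activation of all test compounds in the run plus 3 SD, cut at about 38% in these data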
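Test system: RD-HGA16 (CHO) cells co-expressing Gα16 and hTAAR1 | Doses: Single dose, 3 µM | Schedule: 17-24 h seeding, 75 min 37 °C dye, 30 min RT | Evaluation: % activation from peak over basal fluorescence ratio, DMSO-to-PEA scaled | Technique: Kinetic Fluo-8 calcium fluorescence | Benchmarks: Low control DMSO, high control PEA (EC100)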
OX1R antag-2 – antagonists of human orexin 1 receptor (OX1R) | inhibition, % at 6.6 µM | AID 485270 | OX1R-expressing cells, FRET antagonist read-out | O43613 | 330,000 compounds, 1.8% hits; in the data active means inhibition mostly above about 38%, no sharp cut-off; inactive means mostly below about 40%;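 further: 0% = agonist challenge alone and 100% = reference antagonist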
nonsel antag count – nonselective antagonist in TAAR1 antagonist counter-screen | shares compounds with TAAR1 antagonist | counterscreen cell line, calcium fluorescence, antagonist mode | inhibition, % at 3 µM | 2,400 compounds, 77% hits; in the data active means inhibition above about 22%;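 further: CHO-Ga16 host cells stimulated with ATP at an EC80 level; 0% = agonist EC80 plus vehicle and 100% = vehicle without agonist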
TAAR1 ant conf – human TAAR1 antagonism, confirmed; shares compounds with TAAR1 antagonist; TAAR1-expressing cells, fluorescence antagonist read-out; inhibition, % at 3 µM; 2,400 compounds, 40% hits; AID 651785; in the data active means inhibition above about 49%;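 further: CHO-Ga16 host cells challenged with agonist PEA near its EC80; 0% = agonist at EC80 plus vehicle and 100% = vehicle with no agonist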
Ga16 nonsel ag – counter-screen for TAAR1 antagonists: nonselective Ga16 agonists; shares compounds with TAAR1 antagonist; Ga16-expressing cells, calcium fluorescence, agonist counterscreen; activation, % at 3 µM; 2,400 compounds, 18% hits; AID 651953; in the data active means activation above about 12%;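 further: 0% = vehicle wells and 100% = saturating stimulus response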
TAAR1 ag counter – counter-screen for human TAAR1 antagonists: TAAR1 agonists | shares compounds with TAAR1 antagonist | hTAAR1 cell line, fluorescence activation, agonist mode | activation, % at 3 µM | 2,400 compounds, 2% hits | AID 651955; in the data active means activation above about 37%;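 further: CHO cells stably expressing TAAR1 with calcium dye readout; 0% = DMSO vehicle and 100% = full agonist response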
* = called active by the depositor; nt = no result given. Compounds with a hit are over-represented: about 4.6% of the library has one in this group of screens.

SMILES | CHO parental Ca | GPR7 antagonist | OX1R antag-1 | TAAR1 antagonist | TAAR1 agonist | OX1R antag-2 | nonsel antag count | TAAR1 ant conf | Ga16 nonsel ag | TAAR1 ag counter
Cc1ccc(C)c(N2CCN(C(=O)CCCOc3cc(=O)n(C)c4ccccc34)CC2)c1 | -14 | -11 | -19 | 54* | 25 | 18 | 39* | 56* | 13* | 16
CCN(C(=O)c1cnc(N2CCN(c3ncccn3)CC2)c2ccccc12)c1cccc(Cl)c1 | -12 | -3 | -40 | 50* | 13 | 16 | 27* | 31 | 4 | 6
COc1ccc(CCCNC(=O)C2Cc3c(-c4ccccc4)ccnc3O2)cc1 (centres undefined) | nt | nt | nt | -1 | -2 | nt | nt | nt | nt | nt
CC(C)c1cccc(-c2ccc3c(c2)S(=O)(=O)c2cccc(C(=O)NCc4ccccc4)c2C3=O)c1 | -6 | nt | -11 | 61* | 7 | 3 | 36* | 47 | 4 | 2
COCC1CN(CCc2ccc(F)cc2)S(=O)(=O)c2c(OCCN3C(=O)[C@@H]4[C@H](C3=O)[C@@H]3C=C[C@H]4C3)cccc2O1 (some centres undefined) | nt | nt | nt | 63* | 18 | nt | 36* | 58* | 9 | 12
CCCOC(=O)c1c(-c2ccc(OC)cc2)oc2ccc(-c3ccc(OC)nc3)cc12 | -14 | -21 | -25 | nt | nt | 11 | 0 | nt | 5 | nt
CC1CC(=O)Nc2ccccc2N1C(=O)COc1ccccc1C(N)=O (centres undefined) | nt | nt | nt | -31 | 3 | nt | nt | nt | nt | nt
C[C@H](CO)N1C[C@H](C)[C@@H](CN(C)Cc2ccccc2)Oc2c(NC(=O)Cc3ccccc3)cccc2C1=O | -11 | nt | -15 | 68* | 22 | 11 | 26* | 44 | 8 | 15
CC(=O)Oc1c(C)c(=O)n(C)c2ccccc12 | -11 | 10 | -13 | 14 | 0 | 7 | nt | nt | nt | nt
CCO[C@H]1C[C@@H](c2ccc(CC)cc2)N(S(=O)(=O)c2ccc(C)cc2)C2CC(c3ccc(CC)cc3)N(S(=O)(=O)c3ccc(C)cc3)CC21 (some centres undefined) | nt | nt | nt | -22 | 3 | nt | nt | nt | nt | nt
Cc1cc(C)c2c(N)c(C(=O)c3cccc(Cl)c3)sc2n1 | -25 | -6 | -10 | 63* | 17 | 11 | 23* | 40 | 6 | 3
COc1ccc(CCNC(=O)C(=O)NCC2CCCN2S(=O)(=O)c2ccccc2)cc1 (centres undefined) | -22 | nt | 5 | 65* | 14 | 22 | 27* | 50* | 11 | 18
COc1cccc(/C=C2\SC(=S)N(CCCC(=O)N3CCCCC3CCO)C2=O)c1 (centres undefined) | -39 | -18 | -31 | 55* | 7 | 1 | 29* | 28 | 12* | 7
Cc1ccc(N(CC(=O)NCc2ccco2)C(=O)CCC(=O)Nc2nccs2)cc1 | -18 | -7 | -25 | 3 | 1 | 4 | nt | nt | nt | nt
C/C(=N\NC(=O)c1cc2ccccc2cc1O)c1cc2ccccc2o1 | -6 | -10 | 4 | 60* | 19 | 8 | 62* | 88* | 37* | 34
Cn1cc(CC(=O)Nc2ccc(Nc3cccnc3)cc2)c2ccccc21 | nt | nt | nt | 5 | 5 | nt | nt | nt | nt | nt
Cc1ccc(S(=O)(=O)Nc2ccc(C(=O)N3CCCC3)cc2)cc1 | -4 | -9 | -27 | -8 | 2 | 11 | nt | nt | nt | nt
Nc1[nH]c(C(=O)c2ccc(Br)cc2)c(-c2ccncc2)c1C(=O)c1ccccc1 | nt | nt | nt | 21 | 9 | nt | nt | nt | nt | nt
Cc1ccc(NC(=O)CN2CCN(C(=O)C3CC3)CC2)c(F)c1 | nt | nt | nt | -22 | 3 | nt | nt | nt | nt | nt
COc1ccc(NC(=O)C[C@H]2C(=O)N(Cc3ccccc3)C[C@@H]2c2ccc(OC)cc2)cc1 | nt | nt | nt | -8 | 1 | nt | nt | nt | nt | nt
CCOCCCNC(=O)C(c1ccc(C)cc1)N(Cc1cccs1)C(=O)c1ccccn1 (centres undefined) | -14 | -15 | -4 | 61* | 18 | 10 | 30* | 55* | 12* | 13
CC(c1ccc(Cl)cc1)N(CCN(C)C)c1ccccn1 (centres undefined) | nt | nt | nt | -9 | 1 | nt | nt | nt | nt | nt
CCOc1cc(/C=C(/C#N)c2nc3ccccc3[nH]2)ccc1Oc1ccc([N+](=O)[O-])cn1 | -8 | -5 | -5 | 65* | 15 | 25 | 54* | 66* | 10 | 7
COc1cc(Nc2ccccn2)cc(C(=O)Nc2cccc(C(F)(F)F)c2)c1 | -6 | nt | -20 | 54* | 7 | 13 | 34* | 46 | 7 | 2
O=C(Nc1nc(-c2nc3ccccc3s2)cs1)c1ccc(S(=O)(=O)N2CCOCC2)cc1 | 32* | 1 | 11 | 69* | 33 | 67* | 52* | 70* | 22* | 25
SMILES | CHO parental Ca | GPR7 antagonist | OX1R antag-1 | TAAR1 antagonist | TAAR1 agonist | OX1R antag-2 | nonsel antag count | TAAR1 ant conf | Ga16 nonsel ag | TAAR1 ag counter
O=C(CN1CCN(Cc2ccccc2)CC1)Nc1ccc([N+](=O)[O-])cc1C(=O)Nc1ccccc1F | -24 | -12 | -42 | 58* | 16 | 19 | 29* | 51* | 7 | 13
O=C(CC(=O)N/N=C/c1ccccc1)NCc1ccccc1 | 8 | -5 | 9 | -4 | 21 | 17 | nt | nt | nt | nt
O=C(CNC(=O)c1nc[nH]c1C(=O)NCC(=O)OCc1ccccc1)OCc1ccccc1 | -22 | -5 | -8 | 69* | 16 | 17 | 37* | 56* | 10 | 10
Cc1cc(S(=O)(=O)Nc2ccc(C(=O)NC3CC3)cc2)ccc1F | nt | nt | nt | 5 | 1 | nt | nt | nt | nt | nt
Cc1cccc(/C(N)=N/OC(=O)c2ccc(F)cc2)c1 | -4 | -9 | -7 | -6 | 5 | 8 | nt | nt | nt | nt
CCCCCCCCN1C(=O)[C@@H](CC(=O)N2CCCCC2)C[C@@]2(C(=O)OC)C1=C[C@H](C(C)(C)C)O[C@@H]2C | nt | nt | nt | -24 | -2 | nt | nt | nt | nt | nt
O=C(NCc1ccccc1)C(c1ccc(F)cc1)N(Cc1cccs1)C(=O)c1cnccn1 (centres undefined) | -20 | -6 | -25 | 52* | 16 | 15 | 31* | 48 | 7 | 9
